# Only some compounds are listed: those with a hit (about 9.4% of all), similar ones and a draw of the others.
# SKKanGAS inh = blocks kanamycin growth of S. pyogenes SKKanGAS strain | BacTiter-Glo, 6 h | inhibition, % at 7.5 µM | 300,000 tested, 1.3% active | AID 1662;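 active = mean replicate score, as percent of positive control median, at least 50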;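 also: strain carries kanamycin resistance gene driven by streptokinase promoter and grows in 40 µg/ml kanamycin; loss of luminescence reflects streptokinase promoter inhibition or plain growth inhibition; 0% = median of DMSO wells and 100% = positive control at its reference dose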
# L major viab = reduces viability of Leishmania major promastigotes | 200,000 tested, 9% active | AID 1063 | resazurin fluorescence viability | inhibition, % at 10 µM; in the data active = inhibition above about 50%;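 also: promastigotes grown with compound for 44 hours at 28 °C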
# CSC inhib = blocks cancer stem cells; cancer stem cell-like cells viability, luminescence; inhibition, % at 7.5 µM; 300,000 tested, 1.1% active; AID 2717; in the data active = inhibition above about 75%; tested in HMLE shEcad cells
# Beta cell apopt = blocks beta cell apoptosis; INS-1E cytokine-induced death, ATP luminescence, 48 h; percent of positive-control rescue, neutral wells zero; protection from apoptosis, % (concentration not given with the values); 300,000 tested, 0.8% active; AID 435005;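 active = Every replicate reaches about 75%, or at least half do and their mean reaches it too, limit read from the data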;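 also: 0% = cytokine-treated negative control wells and 100% = positive control rescue; higher means more ATP so stronger rescue from cytokine killing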
# T cruzi inh = T. cruzi replication inhibition. T. cruzi beta-gal in NIH3T3, luminescence, 90 h. inhibition, % (no concentration beside the values). 300,000 tested, 1.4% active;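 active = mean inhibition across valid replicates above about 55%, limit read from the data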;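 also: signal also drops with host cell toxicity which is not excluded here; 0% = plate median of DMSO wells and 100% = zero luminescence signal; higher percent means less beta-gal luminescence so fewer parasites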
#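 Assay system: NIH/3T3 host cells with β-galactosidase reporter T. cruzi; input: 5,000 host fibroblasts per well; compound: single 50 nL compound addition per well in DMSO; timing: ≥90 h infection period, 3 h prior cell attachment; measured by: GalScreen β-gal luminescence, detergent lysis, 60 min; evaluation: percent inhibition of parasite-derived β-gal signal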
# Mdm2-MdmX inh = inhibitors of human Mdm2/MdmX interaction | O15151+Q00987 | SaOS-2 split-luciferase Mdm2/MdmX complementation, luminescence | inhibition, % at 8 µM | 330,000 tested, 3% active | AID 485346;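 active = inhibition of at least 50% at 8 µM in the primary screen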
# An asterisk follows results filed as active; . = not tested or not shown.
SMILES,SKKanGAS inh,L major viab,CSC inhib,Beta cell apopt,T cruzi inh,Mdm2-MdmX inh
O=C(NCCCn1ccnc1)c1ccc(N2CCCCCC2)c([N+](=O)[O-])c1,-9,90*,60,95*,16,5
Cc1cc(O)ccc1C1(c2ccc(O)cc2C)OC(=O)c2ccccc21,8,-7,11,-3,-23,11
COC(=O)c1ccc(Oc2cc(C)nc(NCc3ccccc3)n2)cc1,4,13,7,2,5,1
C/C(=N\NC(=O)c1cc(-c2cccc(OC(C)C)c2)nc2ccccc12)c1cccnc1,25,.,-3,2,63*,22
Cc1ccc(C)c(NC(=O)CN(C)C(=O)Cn2c(=O)oc3ccccc32)c1,-1,.,-2,.,-11,20
COc1ccc2c(c1OC)CN1CCc3cc4c(cc3[C@@H]1[C@@H]2O)OCO4,6,-1,-13,0,38,17
CC(C)Cc1nnc(NC(=O)c2cccc(S(=O)(=O)N3CCN(C)CC3)c2)s1,1,.,40,4,60*,-1
O=C(CSc1ccc2c(c1)OCCO2)Nc1ccc(Cl)cn1,11,-10,19,-7,-5,11
NNc1nc2c(-c3ccc(Cl)cc3)nnn2c2ccccc12,19,86*,44,12,0,-143
NCCOc1ccccc1Cc1ccccc1,-11,99*,-9,3,-8,36
O=S(=O)(NCC(c1cccnc1)N1CCc2ccccc2C1)c1ccccc1 (stereo unspecified),0,.,0,-3,23,1
CC(C)C(NC(=O)C12CC3CC(CC(C3)C1)C2)C(=O)O (stereo unspecified),6,52*,-1,-1,-2,11
Cc1ccc(CN2CCN(/N=C/c3cc(Br)cc(Br)c3O)CC2)cc1,2,51*,-14,-2,11,2
CC(=O)Nc1ccc(S(=O)(=O)N(C)CC(=O)N/N=C/c2ccncc2)cc1,-13,.,-1,9,-13,15
Cc1ccc(S(=O)(=O)N2CCCC2)s1,-2,.,-3,-2,-6,12
CCCN1CC=C2C(C#N)=C(N)C(C#N)(C#N)C(c3cccc(OC)c3OC)C2C1 (stereo unspecified),1,20,-16,-2,19,7
COc1ccc(C(CC(=O)Nc2ccccn2)N2Cc3ccccc3C2=O)cc1OC (stereo unspecified),-2,.,-8,-1,5,26
Cc1ccc(CNc2ccc(N3C(=O)CC(C)C3=O)cc2[N+](=O)[O-])cc1 (stereo unspecified),-11,-6,-3,1,-24,12
Cc1cccc(NC(=O)CNC(=O)CSc2ncccn2)c1C,.,.,2,3,.,4
COc1cccc(OC)c1C(=O)NC(C)C12CC3CC(CC(C3)C1)C2 (stereo unspecified),5,35,-11,0,24,8
O=C(COc1ncnc2sccc12)Nc1cccc(S(=O)(=O)N2CCOCC2)c1,.,.,.,1,.,-12
N#Cc1ccc(NC(=O)Nc2cccc(C#N)c2)cc1,0,.,23,21,18,.
COc1ccc(C(CNC(=O)c2cc(C)on2)N(C)C)cc1 (stereo unspecified),-1,.,-2,-5,-12,21
O=C(NC1CCCc2ccccc21)C1CCN(S(=O)(=O)c2ccccc2)CC1 (stereo unspecified),-5,1,-4,2,-8,9
COc1ccccc1NC(=O)COC(=O)c1cc([N+](=O)[O-])ccc1N1CCCC1,.,.,9,2,.,-8
SMILES,SKKanGAS inh,L major viab,CSC inhib,Beta cell apopt,T cruzi inh,Mdm2-MdmX inh
COCCCN1C(=O)c2[nH]nc(-c3ccccc3O)c2C1c1cccc(Cl)c1 (stereo unspecified),9,36,53,19,1,42
CC(=O)NC(N(C#N)c1nc(Cl)nc(N(C)C)n1)C(Cl)(Cl)Cl (stereo unspecified),0,.,-11,.,-28,11
C=CCNC(=O)/C(C#N)=C/c1c(C)nn(-c2ccccc2)c1Cl,-5,99*,-5,-8,-9,13
COc1ccc2c(c1)c1nc3ccccc3nc1n2Cc1ccc(OC(C)C)c(OC)c1,-4,10,15,-2,6,-19
COC(=O)c1ccc(N=c2sc(C(=O)OC)cc(=O)n2C)cc1,.,7,.,.,.,.
O=C(CN(Cc1ccccc1)S(=O)(=O)c1ccccc1)N/N=C/c1ccc2c(c1)OCO2,8,63*,-5,-1,13,24
Cc1ccccc1/C(N)=N/OC(=O)N1c2ccccc2Sc2ccccc21,2,93*,-2,5,34,28
O=S(=O)(Nc1cc(Sc2cccc3cccnc23)c(O)c2ccccc12)c1ccc(F)cc1,87*,100*,119*,102*,53,.
CC(C(=O)Nc1cccc(Br)c1)c1ccc([N+](=O)[O-])cc1 (stereo unspecified),6,51*,2,1,19,29
CCOC(=O)/C(=C\c1ccc([N+](=O)[O-])o1)NC(=O)c1ccccc1,2,99*,0,-8,68*,25
Cc1ccc(OCC(=O)NNC(=O)Nc2ccc(Cl)cc2)c(Br)c1,-9,.,9,-6,-4,16
O=C(CCl)Nc1ccc(N=Nc2ccccc2)cc1,-5,100*,.,.,-66,.
CN(Cc1ccccc1)C(=O)CCS(=O)(=O)c1ccc2c(c1)NC(=O)CS2,-3,.,-11,-2,-2,4
CCOc1cc(/C=C(\C#N)C(=O)NCC2CCCO2)ccc1O (stereo unspecified),-8,64*,-9,-4,-6,-28
CCCNC(=O)c1ccc2c(=O)n3c(-c4ccc(C)cc4)csc3nc2c1,-5,.,3,-12,-21,23
COc1ccccc1CN(Cc1cc2c(C)ccc(C)c2[nH]c1=O)Cc1nnnn1Cc1ccco1,21,100*,26,19,5,35
CCOC(=O)N1CCN(CC(O)COCc2ccc(OC)c(OC)c2)CC1 (stereo unspecified),-1,3,-15,-6,-3,2
Cc1ccc(-c2cn3cccnc3n2)cc1NC(=O)c1ccc(Br)o1,-10,39,-4,-1,-8,14
CC1CC(=O)N(c2ccc(NCc3ccccc3Cl)c([N+](=O)[O-])c2)C1=O (stereo unspecified),2,68*,12,0,-1,6
CCOC(=O)c1c(-c2cccs2)csc1NC(=O)c1ccncc1,3,-1,-6,1,55*,32
CCCOc1ccccc1NC(=O)/C=C/C(N)=O,2,101*,12,-10,-21,26
CCn1c2ccccc2c2cc(NC(=O)C(=O)N3CCOCC3)ccc21,-6,-3,9,-3,0,-45
